Reference: ChEMBL document CHEMBL4002602, “Design, Synthesis of Novel, Potent, Selective, Orally Bioavailable Adenosine A2A Receptor Antagonists and Their Biological Evaluation” (J Med Chem, 2017)
In brackets after ≈: the same amount, converted by molar mass.

Key:
Adenosine receptor A2a = Adenosine receptor A2a (Homo sapiens, UniProt P29274); assay: Antagonist activity at human adenosine A2A receptor expressed in HEK293 cell membranes assessed as decrease in CGS-21680-induced cAMP level pretreated for 15 mins followed by agonist addition for 30 mins
Adenosine receptor A3 = target: T1, Adenosine receptor A3 (Homo sapiens, UniProt P0DMS8); assay: Displacement of [3H]-HEMADO from human adenosine A3 receptor expressed in HEK293 cell membranes measured after 90 mins
T1 sequence (P0DMS8 whole entry): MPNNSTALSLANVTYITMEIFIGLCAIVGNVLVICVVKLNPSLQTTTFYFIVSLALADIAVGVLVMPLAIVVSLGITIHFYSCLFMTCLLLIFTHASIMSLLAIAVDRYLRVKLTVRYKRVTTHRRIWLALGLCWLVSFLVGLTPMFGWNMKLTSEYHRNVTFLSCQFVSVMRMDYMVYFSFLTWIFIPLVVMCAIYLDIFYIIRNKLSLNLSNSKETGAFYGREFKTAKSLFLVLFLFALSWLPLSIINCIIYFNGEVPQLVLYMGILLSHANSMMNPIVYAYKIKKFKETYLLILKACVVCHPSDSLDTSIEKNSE

[1] = target: T2, Adenosine receptor A3 (Homo sapiens) (UniProt P0DMS8); assay: Displacement of [3H]-HEMADO from human adenosine A3 receptor expressed in HEK293 cell membranes at 1 uM measured after 90 mins relative to control
T2 sequence (whole entry): T1 sequence (P0DMS8 whole entry)

[2] = Cmax in Wistar rat at 10 mg/kg administered via oral gavage by LC/MS/MS analysis; assay type: ADME, organism-based; set-up: dose 10 mg/kg, route oral; settings: in vivo
Summary of the method: (§1)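 Fasted male Wistar rats given 10 mg/kg PO as a suspension in 1% Tween 80, 0.5% w/v NaCMC. Serial plasma sampling (K2EDTA) at 0.25–24 h, acetonitrile precipitation, LC/MS/MS. Non-compartmental analysis per animal; bioavailability calculated against the 3 mg/kg IV group; mean of n=4.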

[3] = Tmax in Wistar rat at 10 mg/kg administered via oral gavage by LC/MS/MS analysis; assay type: ADME, organism-based; settings: in vivo
Summary of the method: as §1

Liver [4] = assay: Metabolic stability in human liver microsomes assessed as metabolic rate at 1 uM preincubated for 5 mins followed by addition of NADPH measured after 3 to 30 mins by LC-MS/MS analysis; assay type: ADME, microsome
[5] = AUC (0 to t) in Wistar rat at 3 mg/kg, iv by LC/MS/MS analysis; assay type: ADME, organism-based; settings: in vivo
Summary of the method: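 Overnight-fasted male Wistar rats received a 3 mg/kg tail-vein solution (0.6 mg/mL, 5 mL/kg). Vehicle was 10% NMP with PEG300, Cremophor EL and/or HPβ-CD in 0.1 M acetate buffer, pH 4.2; co-solvents varied by compound. Serial K2EDTA blood samples (n=3/time point) taken 0.008–24 h. Plasma measured by LC/MS/MS; non-compartmental AUC0-t per animal.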

[6] = Equilibrium aqueous solubility of the compound at pH 2.1 after 4 hrs; assay type: physicochemical; settings: aqueous medium
Adenosine receptor A1 = target: T3, Adenosine receptor A1 (Homo sapiens, UniProt P30542); assay: Displacement of [3H]-DPCPX from human adenosine A1 receptor expressed in HEK293 cell membranes measured after 90 mins
T3 sequence (P30542 whole entry): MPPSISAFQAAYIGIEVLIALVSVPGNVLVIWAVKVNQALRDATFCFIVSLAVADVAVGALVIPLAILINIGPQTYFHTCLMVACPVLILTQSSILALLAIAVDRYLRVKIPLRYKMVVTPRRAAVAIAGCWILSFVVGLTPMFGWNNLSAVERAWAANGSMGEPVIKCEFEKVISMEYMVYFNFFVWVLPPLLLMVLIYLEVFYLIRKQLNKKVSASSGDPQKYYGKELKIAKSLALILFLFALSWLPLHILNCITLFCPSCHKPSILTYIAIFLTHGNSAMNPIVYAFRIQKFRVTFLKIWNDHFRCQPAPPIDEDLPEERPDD
Summary of the method: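 Competition binding on membranes from HEK-293 cells overexpressing human A1, A2A, A2B or A3, washed with ADA. Radioligands: [3H]-DPCPX 1 nM (A1), [3H]ZM241385 1 nM (A2A), [3H]-MRS-1754 1.6 nM (A2B), [3H]-HEMADO 2 nM (A3). Buffer was 50 mM Tris with EDTA and ADA; MgCl2 10 mM for A2A/A3; A2B at pH 6.5 with 5 mM MgCl2. Incubation 90 min at room temperature, then filtration. Nonspecific binding defined by NECA 100 μM. Ki values: mean of two experiments, triplicate points.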

Cytochrome P450 2D6 = Cytochrome P450 2D6 (Homo sapiens, UniProt P10635); assay: Inhibition of CYP2D6 in human liver microsomes at 5 to 25 uM using dextromethorphan as substrate preincubated for 5 mins with substrate followed by NADPH addition measured after 10 mins by LC-MS/MS analysis; assay type: ADME; settings: microsomes, 10 min, 25 µM
Cytochrome P450 2C9 = Cytochrome P450 2C9 (Homo sapiens, UniProt P11712); assay: Inhibition of CYP2C9 in human liver microsomes at 5 to 25 uM using diclofenac as substrate preincubated for 5 mins with substrate followed by NADPH addition measured after 10 mins by LC-MS/MS analysis; assay type: ADME; settings: microsomes, 10 min, 25 µM
[7] = target: T4, Adenosine receptor A1 (Homo sapiens) (UniProt P30542); assay: Displacement of [3H]-DPCPX from human adenosine A1 receptor expressed in HEK293 cell membranes at 1 uM measured after 90 mins relative to control
T4 sequence (whole entry): T3 sequence (P30542 whole entry)

[8] = Equilibrium aqueous solubility of the compound at pH 7.4 after 4 hrs; assay type: physicochemical; settings: aqueous medium
[9] = target: T5, Adenosine receptor A2b (Homo sapiens) (UniProt P29275); assay: Displacement of [3H]-MRS-1754 from human adenosine A2B receptor expressed in HEK293 cell membranes at 1 uM measured after 90 mins relative to control
T5 sequence (whole entry): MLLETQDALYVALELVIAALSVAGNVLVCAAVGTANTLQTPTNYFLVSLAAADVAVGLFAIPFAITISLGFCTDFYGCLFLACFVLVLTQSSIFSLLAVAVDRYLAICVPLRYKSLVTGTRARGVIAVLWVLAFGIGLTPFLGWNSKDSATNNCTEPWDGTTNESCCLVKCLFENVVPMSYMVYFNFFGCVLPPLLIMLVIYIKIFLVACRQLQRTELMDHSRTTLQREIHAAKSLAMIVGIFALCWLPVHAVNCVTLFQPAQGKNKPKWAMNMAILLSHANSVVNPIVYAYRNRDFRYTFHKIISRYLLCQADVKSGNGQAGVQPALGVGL

Cytochrome P450 3A = Cytochrome P450 3A (Homo sapiens, UniProt P08684+P20815+Q9HB55+P24462); assay: Inhibition of CYP3A in human liver microsomes at 5 to 25 uM using testosterone as substrate preincubated for 5 mins with substrate followed by NADPH addition measured after 10 mins by LC-MS/MS analysis; assay type: ADME; settings: microsomes, 10 min, 25 µM
Liver [10] = assay: Metabolic stability in rat liver microsomes assessed as metabolic rate at 1 uM preincubated for 5 mins followed by addition of NADPH measured after 3 to 30 mins by LC-MS/MS analysis; assay type: ADME, microsome

Chain of Adenosine receptor A2a (P29274 whole entry): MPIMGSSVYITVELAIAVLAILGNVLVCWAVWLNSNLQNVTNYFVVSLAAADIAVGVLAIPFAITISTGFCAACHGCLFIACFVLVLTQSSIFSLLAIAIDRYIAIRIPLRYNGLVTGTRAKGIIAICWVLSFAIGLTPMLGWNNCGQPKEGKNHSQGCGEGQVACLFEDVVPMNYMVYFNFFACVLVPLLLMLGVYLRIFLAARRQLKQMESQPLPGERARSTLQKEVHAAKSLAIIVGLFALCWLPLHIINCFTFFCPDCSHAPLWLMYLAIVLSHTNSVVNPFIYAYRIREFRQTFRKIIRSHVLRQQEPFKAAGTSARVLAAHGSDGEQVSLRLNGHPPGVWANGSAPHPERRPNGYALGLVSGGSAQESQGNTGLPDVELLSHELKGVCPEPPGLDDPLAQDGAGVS
Chain of Cytochrome P450 2C9 (P11712 whole entry): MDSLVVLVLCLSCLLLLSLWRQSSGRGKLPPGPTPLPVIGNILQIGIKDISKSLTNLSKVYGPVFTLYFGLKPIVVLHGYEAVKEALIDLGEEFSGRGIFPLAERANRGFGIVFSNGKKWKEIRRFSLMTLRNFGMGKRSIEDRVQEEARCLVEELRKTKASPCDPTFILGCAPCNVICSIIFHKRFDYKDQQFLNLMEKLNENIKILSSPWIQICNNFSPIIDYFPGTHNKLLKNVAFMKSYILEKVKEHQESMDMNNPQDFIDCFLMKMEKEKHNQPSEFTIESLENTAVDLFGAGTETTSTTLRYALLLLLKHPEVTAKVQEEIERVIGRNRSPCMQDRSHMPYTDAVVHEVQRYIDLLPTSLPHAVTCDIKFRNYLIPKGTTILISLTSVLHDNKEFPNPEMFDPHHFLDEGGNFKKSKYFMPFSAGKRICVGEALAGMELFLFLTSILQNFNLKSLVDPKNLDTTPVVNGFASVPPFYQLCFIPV
Chain of Cytochrome P450 2D6 (P10635 whole entry): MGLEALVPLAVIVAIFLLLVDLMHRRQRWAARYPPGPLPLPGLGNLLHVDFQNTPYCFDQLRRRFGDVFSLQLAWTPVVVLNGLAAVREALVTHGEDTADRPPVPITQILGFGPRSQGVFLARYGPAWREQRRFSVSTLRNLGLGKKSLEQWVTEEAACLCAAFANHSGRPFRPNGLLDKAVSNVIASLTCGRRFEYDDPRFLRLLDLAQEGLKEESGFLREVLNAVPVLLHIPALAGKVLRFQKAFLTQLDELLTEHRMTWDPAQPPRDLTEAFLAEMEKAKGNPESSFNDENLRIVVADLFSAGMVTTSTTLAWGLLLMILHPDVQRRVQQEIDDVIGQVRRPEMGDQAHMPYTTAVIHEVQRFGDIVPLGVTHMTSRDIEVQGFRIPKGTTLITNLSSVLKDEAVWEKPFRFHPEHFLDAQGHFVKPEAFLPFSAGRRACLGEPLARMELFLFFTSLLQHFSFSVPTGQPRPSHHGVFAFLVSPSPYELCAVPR

SMILES	Ki (Adenosine receptor A2a)	Ki (Adenosine receptor A3)	inhibition [1]	Cmax [2]	Tmax [3]	Drug metabolism (Liver [4])	AUC(0-t) [5]	solubility thermodynamic at 4 h [6]	Ki (Adenosine receptor A1)	inhibition (INH) (Cytochrome P450 2D6)	inhibition (INH) (Cytochrome P450 2C9)	inhibition [7]	solubility thermodynamic at 4 h [8]	inhibition [9]	inhibition (INH) (Cytochrome P450 3A)	Drug metabolism (Liver [10])
COc1ccc(N2CCOCC2)c2sc(NC(=O)C(C)(C)Oc3ccc(F)c(F)c3)nc12	2.4 nM	500 nM	28%	1330 nM	30 min	0.07 nmol/min/mg	10.7 µM·h	< 6 µM	1100 nM	Not Active	Not Active	38%	< 6 µM	34%	Not Active	0.09 nmol/min/mg
COc1ccc(N2CCOCC2)c2sc(NC(=O)C(C)(C)Oc3ccc(F)cc3)nc12	4.2 nM	5000 nM	11%	190 nM	30 min	0.02 nmol/min/mg	7.6 µM·h	< 6 µM	5000 nM	Not Active	Not Active	16%	< 6 µM	0%	Not Active	0.04 nmol/min/mg
COc1cnc(N2CCOCC2)c2sc(NC(=O)C(C)(C)Oc3ccc(F)cc3)nc12	6.5 nM	400 nM	46%	1100 nM	165 min	< 0.04 nmol/min/mg	16.4 µM·h	< 6 µM	500 nM	Not Active	Not Active	46%	< 6 µM	24%	Not Active	< 0.04 nmol/min/mg

Now those with a lower Ki (Adenosine receptor A2a), led by results:

Ki (Adenosine receptor A2a)	Ki (Adenosine receptor A3)	inhibition [1]	Cmax [2]	Tmax [3]	Drug metabolism (Liver [4])	AUC(0-t) [5]	solubility thermodynamic at 4 h [6]	Ki (Adenosine receptor A1)	inhibition (INH) (Cytochrome P450 2D6)	inhibition (INH) (Cytochrome P450 2C9)	inhibition [7]	solubility thermodynamic at 4 h [8]	inhibition [9]	inhibition (INH) (Cytochrome P450 3A)	Drug metabolism (Liver [10])	SMILES
0.25 nM			5400 nM	30 min	< 0.04 nmol/min/mg	3.7 µM·h	139 µM (≈ 58.3 µg/mL)	2900 nM				114 µM (≈ 47.8 µg/mL)			< 0.04 nmol/min/mg	COc1ccc(N2CCOCC2)c2sc(NC(=O)C3(C)CCC(C)(O)CC3)nc12 (stereo unspecified)
0.2 nM			2020 nM	37.8 min	0.03 nmol/min/mg	2.7 µM·h	1840 µM (≈ 848 µg/mL)	1200 nM				1590 µM (≈ 731 µg/mL)			0.01 nmol/min/mg	CCN(CC)C1CCC(C)(C(=O)Nc2nc3c(OC)ccc(N4CCOCC4)c3s2)CC1 (stereo unspecified)
